These results are taken from ChEMBL document CHEMBL4513216, “Probing the Open Global Health Chemical Diversity Library for Multistage-Active Starting Points for Next-Generation Antimalarials” (ACS Infect Dis, 2020).

This data set can be described thus: Toxicity liver stage against HepG2, at 10uM. The data set is classed as cell-based. On the set-up: test concentration 10 uM, cell line HepG2-A16-CD81EGFP. The note with it: human, HepG2-A16-CD81EGFP cells; read-out: INHIBITION
In short, it runs like this:
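Uninfected HepG2-A16-CD81EGFP cells, 3 × 10^3 per well, 1536-well, plated on prespotted compound at 10 μM final, parasite-free screening media added to match infected plates; puromycin 10 μM positive, DMSO 0.5% negative; run in parallel with 48 h PbLuc assay at 37 °C, 5% CO2; viability by CellTiter-Glo luminescence, normalized to controls.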
For the compound `Cc1cc(C(=O)N2CCN(S(C)(=O)=O)[C@@H](C)C2)c(F)cc1F`, the cytotoxicity at 10 µM was -1.78%. With `OCc1cc2ccccc2nc1NCC1CCN(CC(F)(F)F)C1` (stereo unspecified), the cytotoxicity at 10 µM is -55.7%.

With `CCn1cc(S(=O)(=O)N2CCCC2c2ccc(C)o2)cn1` (stereo unspecified), the cytotoxicity at 10 µM turned out to be 20.9%. Regarding `c1ccc(O[C@H]2CC[C@H]3[C@H]2OCCN3Cc2nccs2)nc1`, the cytotoxicity at 10 µM was -12.6%.

As for `CN(C(=O)Cc1ccccc1F)C1CCN(c2ccccn2)CC1`, the cytotoxicity at 10 µM is -0.644%. For `COc1ccc(CCN)cc1-c1ccc(O)cc1`, the cytotoxicity at 10 µM was -3.05%. As to `CCCS(=O)(=O)N1CCC2(CC1)CCn1c(-c3cnn(C)c3)cnc12`, the cytotoxicity at 10 µM was -142%. Consider `Cc1cnn(CC2CCCCN2C(=O)c2ccc(NC3CC3)nc2)c1` (stereo unspecified), for which the cytotoxicity at 10 µM was -11.9%. Turning to `COc1ccc(NC(=O)C(C)n2cncn2)cn1` (stereo unspecified), the cytotoxicity at 10 µM is -16.4%. For the compound `Cc1cnn(CC2CCCCN2Cc2nnsc2Cl)c1` (stereo unspecified), the cytotoxicity at 10 µM was -2.93%. As to `COc1cc(C2CC(=O)Nc3c2c(=O)[nH]n3C2CCCCC2)ccc1O` (stereo unspecified), the cytotoxicity at 10 µM is -0.607%. As for `COc1cc(CNCCc2cnn(C)c2)cc2c1OCCO2`, the cytotoxicity at 10 µM was -4.82%. As to `Cn1cc(CNCC2(O)CCCN(Cc3ccc(F)c(F)c3)C2=O)cn1` (stereo unspecified), the cytotoxicity at 10 µM is -14.5%. On to `Cc1nsc(NC2CC(=O)N(C(C)(C)C)C2)n1` (stereo unspecified), for which the cytotoxicity at 10 µM is -8.52%. For `Cc1cc(N(C)Cc2c(C)noc2C)n2nc(C)c(C)c2n1`, the cytotoxicity at 10 µM stood at 5.44%. The result for `CN(C)C(=O)[C@H]1C[C@H]2CN(c3ncccn3)C[C@@H]1O2` reads 6.1%; that for `Cc1cc(C)n2c(CCCNS(=O)(=O)c3cccs3)nnc2n1`, 1.57%; that for `CC(C)n1c(=O)[nH]c2cn(-c3ccccc3)c(=O)n21`, -7.01%. Regarding `Cc1cccc(CN2C[C@@H]3CN(C(=O)c4ccco4)C[C@@H]3C2=O)c1`, the cytotoxicity at 10 µM was -3.72%. As to `O=C(CN1CCc2sccc2C1)Nc1ccnc2ccnn12`, the cytotoxicity at 10 µM was found to be 46.8%. For `O=C(Cn1cc(I)cn1)N1CCCC1`, the cytotoxicity at 10 µM is -0.653%. As for `Cc1ccc(CN2CCCn3nnc(COCCN(C)C)c3C2)s1`, the cytotoxicity at 10 µM was -114%. Turning to `COc1ccccc1C(O)CNc1nccc(-c2ccc(C)nc2C)n1` (stereo unspecified), the cytotoxicity at 10 µM was determined as 8.95%. Consider `CN(C)c1cc(CNC(=O)c2cc(F)ccc2F)ccn1`, for which the cytotoxicity at 10 µM is -8.35%.

Consider `COc1ccc(CNC(=O)N2CCOCC2C2CC2)c(C)c1` (stereo unspecified), for which the cytotoxicity at 10 µM worked out at 4.54%. As for `CC(C)NC(=O)CN(C)C1CCN(c2cnc3ccccc3n2)CC1`, the cytotoxicity at 10 µM is -6.14%. Take `Cn1nc(CC(C)(C)C)cc1NC(=O)c1ccc2[nH]nnc2c1`: the cytotoxicity at 10 µM turned out to be 1.25%.

Regarding `COc1ccc(C(C)NCc2ccnn2C)cc1Cn1cccn1` (stereo unspecified), the cytotoxicity at 10 µM came to 7.57%.

As for `CS(=O)(=O)CCn1ccc(NC(=O)Cc2ccccc2Cl)n1`, the cytotoxicity at 10 µM came out at 13.6%. With `CCn1nc(C)c(CCNC(=O)c2coc(CN3CCOCC3)c2)c1C`, the cytotoxicity at 10 µM was -0.386%.

As to `O=C(N1CCCC1)N1Cc2nccn2CC(Cn2ncccc2=O)C1` (stereo unspecified), the cytotoxicity at 10 µM is 3.39%.

Regarding `Cc1ccc(OC2(C(=O)NC(C)c3csc(C)n3)CCNCC2)cc1` (stereo unspecified), the cytotoxicity at 10 µM is -0.432%. Take `Cc1cc(C)n(C2CN(Cc3nc4cc(Cl)ccc4n3C)C2)n1`: the cytotoxicity at 10 µM was -2.35%. Regarding `CCCn1nnc(NCc2ccccc2OCc2ccc(Cl)cc2)n1`, the cytotoxicity at 10 µM is 2.76%. The result for `Cc1cc(C(=O)N2CCCC2c2nnc3n2CCCCC3)no1` (stereo unspecified) reads -14%; that for `CN1CCc2c(CNc3ncccn3)n[nH]c2C1`, -3.21%. In the case of `Cc1cc(NCc2cccc(C#N)c2)ccc1C(N)=O`, the cytotoxicity at 10 µM was 10.1%. In the case of `CCc1n[nH]c(C2CN(C(=O)c3nc(C)n4ccccc34)CCO2)n1` (stereo unspecified), the cytotoxicity at 10 µM was -11.2%. On to `CN1CCN(CCO)C(=O)C12CCN(Cc1ccsc1)CC2`, for which the cytotoxicity at 10 µM worked out at 3.66%. Take `Cn1nc(COCC2CC2)c2c1CN(CC1CC1)CC2`: the cytotoxicity at 10 µM came out at 13.8%. `Cc1sc(NC(=O)CN2CCCC(c3ncc[nH]3)C2)c(C)c1C` (stereo unspecified): the cytotoxicity at 10 µM stood at 28.1%. The result for `CCOCCCNC(=O)c1cn(C(C)(C)C)c2ncccc12` reads 2.05%.

Take `CC(C)NC(=O)N1CCN(C(=O)N(C)C)CC2(CC(=O)N(C)C2)C1` (stereo unspecified): the cytotoxicity at 10 µM is -17.8%. Turning to `CCc1ccc(O)c(C(=O)NC2CCN(Cc3ccncc3)CC2)c1`, the cytotoxicity at 10 µM came to 5.52%. For `CN1CCCCC1c1ncc2c(n1)CCN(CCCc1ccccc1)C2` (stereo unspecified), the cytotoxicity at 10 µM was -30.5%. Consider `Cc1ccnc(NCC2(N(C)C)CCOCC2)n1`, for which the cytotoxicity at 10 µM is 3.81%. With `CCc1noc(C(C)SCCS(C)(=O)=O)n1` (stereo unspecified), the cytotoxicity at 10 µM was determined as 5.5%. For `COc1cccc(OCC2CCCN(C(C)=O)C2)c1` (stereo unspecified) the value was 5.85%. `Cc1nccc([C@@H]2C[C@@H]3CCN(Cc4cccs4)C[C@H]3O2)n1`: the cytotoxicity at 10 µM is -143%. As to `Cc1cccc(CN2CC[C@H]3[C@@H]2CC(=O)N3CC2CC2)n1`, the cytotoxicity at 10 µM was -4.25%. With `COc1c(CNCc2ccc3c(c2)OCCO3)c(C(C)C)nn1C`, the cytotoxicity at 10 µM is -3.42%. For the compound `CN(Cc1cnn(C)c1)C(=O)C(c1ccccc1)N1CCSCC1` (stereo unspecified), the cytotoxicity at 10 µM turned out to be 5.21%.

For `Cn1cc(C2COC3(CCN(C(=O)c4cccn4C)CC3)C2)cn1` (stereo unspecified), the cytotoxicity at 10 µM is -75.4%. In the case of `CC(C)NC(=O)c1cc2c(s1)CCN2c1ncccn1`, the cytotoxicity at 10 µM is -123%. `CCCC(=O)N1CCCN(C(=O)c2oc(C)nc2C)CC1`: the cytotoxicity at 10 µM was -3.92%. Take `O=C(CN1CCCCC1=O)N1CCC2(CC1)[C@H](O)C[C@@H]2O`: the cytotoxicity at 10 µM is -1.74%. With `COCc1nc(N(C)C)ncc1C(=O)NC(C)C`, the cytotoxicity at 10 µM was determined as 12.8%. In the case of `CCOCCCC(=O)NCC(c1ccccc1)N1CCc2sccc2C1` (stereo unspecified), the cytotoxicity at 10 µM was determined as 2.69%.

For the compound `COc1ccc(C(=O)N2CCCCC2c2nccs2)c(OC)c1` (stereo unspecified), the cytotoxicity at 10 µM was -10.7%. In the case of `Cc1nnc([C@H]2C[C@H]3CN(C(=O)Cc4ccc(F)cc4)CC[C@@H]3O2)o1`, the cytotoxicity at 10 µM is -104%. On to `COc1cccc([C@@]2(O)CC[C@@H]3CN(C(=O)c4ccn(C)n4)C[C@@H]32)c1`, for which the cytotoxicity at 10 µM worked out at 2%. Take `CCc1[nH]ncc1C(=O)N1CCN(c2nccc(OC)n2)CC1`: the cytotoxicity at 10 µM was 0.296%.

Consider `Cc1nccnc1N1CCC(Cc2ccccc2Cl)(C(=O)O)CC1`, for which the cytotoxicity at 10 µM came out at 12.6%. For `O=c1ccc2c(n1CCN1CCCC1)CCN(Cc1ccoc1)CC2` the value was -8.97%; for `O=C(COCc1ccccc1Cl)N1CCN(c2ccc(Br)cn2)CC1`, 46.6%; for `Cc1ccc(C2CN(C(=O)c3c(C)cc(C)[nH]c3=O)CCO2)c(C)c1` (stereo unspecified), -19.8%.

`Cc1noc(C)c1CNC(=O)N1CCC(Cc2cnn(C)c2)C1` (stereo unspecified): the cytotoxicity at 10 µM is -8.66%. `CC(C)c1ncc(Cl)c(C(=O)N2CCCN3CCCC3C2)n1` (stereo unspecified): the cytotoxicity at 10 µM was -10.2%. As for `NC(=O)NC1CCN(Cc2ccc(Br)c(F)c2)CC1`, the cytotoxicity at 10 µM was -1.57%.

Regarding `CCOc1no[n+]([O-])c1-c1ccccc1`, the cytotoxicity at 10 µM was -6.59%.

With `Cc1ccccc1C(NC(=O)CNC(=O)c1ccoc1C)C(C)C` (stereo unspecified), the cytotoxicity at 10 µM was found to be 2.74%. For `CC1CCN(C(=O)NCCc2cc(F)ccc2F)C1` (stereo unspecified) the value was 0.154%; for `O=S(=O)(NCC1(c2cccs2)CCOCC1)c1cccnc1`, -3.51%. Take `Cn1cc(CN2CCCC(CCc3c(F)cccc3F)C2)cn1` (stereo unspecified): the cytotoxicity at 10 µM is -7.55%.

On to `NCCn1cc(C(=O)NCc2ccccc2-n2cccn2)nn1`, for which the cytotoxicity at 10 µM was -2.34%. With `COCCC1(CO)CCCN(Cc2ccc(C#N)cc2)C1` (stereo unspecified), the cytotoxicity at 10 µM is -156%. Take `CCc1nc(C2CCCN(C(=O)C3=NN(C(C)C)C(=O)CC3)C2)no1` (stereo unspecified): the cytotoxicity at 10 µM was -7.28%. `Cc1ccnc(C2(C)CCCN2S(=O)(=O)c2c(C)noc2C)n1` (stereo unspecified): the cytotoxicity at 10 µM came to 0.795%. The result for `NC1(C(=O)N2CCC(c3cc(-c4ccccc4Cl)n[nH]3)CC2)CCC1` reads -3.66%; that for `O=C(NCCc1csc(N2CCCC2)n1)N(C1CCCC1)C1CC1`, 10.8%. Take `O=C1CCCN1Cc1nnn2c1CN(c1cccnc1)CCC2`: the cytotoxicity at 10 µM was 3.48%. For the compound `NCC1(c2cccc(F)c2)CCOCC1`, the cytotoxicity at 10 µM was -7.87%. For `Cc1nc2ccccn2c1CC(=O)N[C@@H]1CC[C@@H](N2CCOCC2)[C@@H]1O`, the cytotoxicity at 10 µM was -1.68%. For `Cc1cc(CNC(=O)c2cc(C(C)C)n(C)n2)ccc1S(C)(=O)=O` the value was -3.11%; for `CCNC(=O)[C@@H]1C[C@H](N)CN1C1CCN(c2ccccc2OC)CC1`, -43.9%; for `C[C@@H]1CN(Cc2nc(C(N)=O)no2)CC[C@@]1(O)C1CC1`, -50.3%.

Turning to `COc1ccc(CNC(=O)c2ccc(Cl)cc2F)cc1C(=O)O`, the cytotoxicity at 10 µM is -1.62%. Regarding `CCNC(=O)O[C@H]1COCCN(c2nc3ccccc3s2)C1`, the cytotoxicity at 10 µM is -3.04%. In the case of `CC(=O)NC[C@]1(O)CCN(C(=O)c2ccc3c(c2)OCO3)C[C@H]1O`, the cytotoxicity at 10 µM was -9.91%. As to `Cc1cnccc1-c1cnn(CCNC(=O)C(C)(C)C)c1C1CC1`, the cytotoxicity at 10 µM was -0.459%. With `O=C1CC(c2cccnc2)c2c(c(C(=O)O)cn2-c2ccccc2F)N1` (stereo unspecified), the cytotoxicity at 10 µM is 1.85%.

`O=C1NCCO[C@H]2CN(C(=O)Cc3ccco3)CC[C@@H]12`: the cytotoxicity at 10 µM is -105%. `CCCc1nc(N2CC[C@@H](c3ccc4ccccc4c3)[C@H](O)C2)no1`: the cytotoxicity at 10 µM is -0.471%.

Take `Cc1ccc(NC(=O)N(C)Cc2cnn(C)c2)cc1OCC(F)F`: the cytotoxicity at 10 µM was -0.243%. As to `NCc1cn(CC2CCCN(C(=O)NCc3ccc(Cl)cc3)C2)nn1` (stereo unspecified), the cytotoxicity at 10 µM is -22%.

Take `CN(CCc1ccncc1)C(=O)C1CSCN1C(=O)CC(C)(C)C` (stereo unspecified): the cytotoxicity at 10 µM came to 10.2%.
